Assay outcomes: PubChem, several laboratories
The list is not random: actives were taken first. Their share in the collection is about 9.8%.
Rad51 HR inh = blocks human Rad51 in homologous recombination; 200,000 tested, 0.085% active; hRad51 DNA strand exchange, fluorescence dequenching; Q06609; inhibition, % at 10 µM;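 active = inhibition above 40% at the single screening dose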;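 also: 0% = DMSO control wells and 100% = blanks with heterologous ssDNA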
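Material: hRad51 filaments on single-stranded DNA; Reagent: Donor/quencher-labelled 47-bp dsDNA substrate; Compound: 10 µM final, single point; Schedule: 37 °C 15-min filament assembly, 30-min compound preincubation, 15-min exchange; Technique: FRET fluorescence, excitation 485 nm, emission 520 nm; Benchmarks: control wells and blank wells on each plate.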
L major viab = Leishmania major promastigote growth inhibition; Leishmania major promastigotes, resazurin fluorescence viability; 200,000 tested, 9% active; AID 1063; inhibition, % at 10 µM; in the data active = inhibition above about 50%;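 also: promastigotes grown with compound for 44 hours at 28 °C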
PMI activator = phosphomannose isomerase (human) activation; purified human PMI, coupled resazurin fluorescence, 20 min; stronger effect = higher value; 1 = vehicle control, 0 substrate-free wells; activation factor at 20 µM; 190,000 tested, 0.005% active;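 active = activation factor of 2 or more at 20 µM, relative to plate controls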
Target sequence (P34949 whole entry, looked up): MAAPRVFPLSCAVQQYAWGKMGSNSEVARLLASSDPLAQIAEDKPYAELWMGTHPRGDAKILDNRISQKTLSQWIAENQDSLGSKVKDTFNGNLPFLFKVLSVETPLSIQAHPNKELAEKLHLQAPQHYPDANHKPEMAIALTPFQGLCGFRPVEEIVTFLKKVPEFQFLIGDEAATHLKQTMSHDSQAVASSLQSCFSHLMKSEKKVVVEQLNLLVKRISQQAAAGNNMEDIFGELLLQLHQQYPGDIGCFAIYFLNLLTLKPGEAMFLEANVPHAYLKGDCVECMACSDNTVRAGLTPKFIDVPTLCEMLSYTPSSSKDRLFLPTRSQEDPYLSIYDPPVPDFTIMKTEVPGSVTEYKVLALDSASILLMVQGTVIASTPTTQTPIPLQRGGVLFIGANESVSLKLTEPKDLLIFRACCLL
WT yeast gro inh = growth inhibition of WT yeast, mitochondrial fusion screen; mitochondrial fusion phenotypic screen, WT strain; inhibition, % at 10 µM; 190,000 tested, 2.1% active; AID 1362; in the data active = inhibition above about 58%; tested in S. cerevisiae
PMI act hi M6P = increases human PMI activity with near-saturating mannose 6-phosphate. P34949. coupled PMI enzyme assay, resazurin fluorescence, 20 min; stronger effect = higher value; 1 = untreated enzyme, 0 = substrate-free blank. activation factor at 20 µM. 190,000 tested, 0.34% active;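 active = activation factor of 2 or more at 20 µM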
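Material: human phosphomannose isomerase with PGI, G6PDH, diaphorase coupling enzymes. Quantity: 15 ng/mL PMI. Medium: HEPES pH 7.4 buffer with MgCl2 and Tween-20. Reagent: Near-saturating mannose-6-phosphate, 1.0 mM. Compound: 20 µM single dose. Times: enzyme reaction with compound 20 min at room temperature. Detection: resorufin fluorescence at Ex 544/Em 590 nm.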
Calpain2 inh = blocks pig calpain II enzyme activity; 220,000 tested, 0.37% active; purified calpain II, fluorogenic peptide substrate, 30 min; inhibition, % at 16 µM;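 active = inhibition above about 50%, limit read from the data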
* hit, by the source's call; i = inactive; · = not tested or not shown.

SMILES	Rad51 HR inh	L major viab	PMI activator	WT yeast gro inh	PMI act hi M6P	Calpain2 inh
COc1cc(C(=O)OCC(=O)Nc2ccc(C(C)=O)cc2)ccc1OCC(=O)N1CCOCC1	7	66*	1.1	-1	1.1	19
CN(C)c1ccc(NC(=O)C2CCCN(S(=O)(=O)c3ccccc3)C2)cc1 (stereo not drawn)	17	-1	0.9	6	0.8	18
Cc1ccc(SCCNC(=O)/C=C/c2ccc([N+](=O)[O-])cc2)cc1	-2	62*	0.9	25	1	33
CCOC(=O)C1(CCCc2ccccc2)CCN(Cc2cn(CC)nc2C)CC1	·	84*	1	6	1	7
Clc1cccc(-c2cc3nc4c(c(NCc5ccco5)n3n2)CCCC4)c1	-2	53*	0.8	84	0.8	-21
S=c1nc(-c2sccc2OCc2ccc(Cl)cc2Cl)[nH][nH]1	-5	-4	0.9	64*	0.8	93*
C=C1c2cc(C)ccc2NC(=O)N1c1ccc(C)cc1	1	5	1.9	19	2.4*	-18
CC(O)C(C(=O)OCc1ccc([N+](=O)[O-])cc1)N1C(=O)c2ccccc2C1=O (stereo not drawn)	-2	-2	1	2	0.9	-6
O=[N+]([O-])c1cc(Cl)cc(/C=N\Nc2ccccn2)c1O	5	98*	1.2	-14	1.1	0
CCCc1cc(=O)[nH]c(-n2[nH]c3c(c2=O)CCCC3)n1	·	94*	0.9	-3	0.6	0
Cc1cccc(-n2ncc3c(N4CC(C)CC(C)C4)ncnc32)c1 (stereo not drawn)	-9	11	0.9	78*	0.8	23
CC(C)(CCl)C(=O)Nc1ccnc(-c2ccncc2)n1	-5	2	1.1	-9	1	-6
Cc1cc(C)c(NC(=O)c2sc3nc(C)[nH]c(=O)c3c2C)c(C)c1	·	-8	1	-1	1.1	-25
O=C1CC(c2cccc(Oc3ccccc3)c2)NC(=O)N1 (stereo not drawn)	2	1	1.1	-5	1	11
COc1ccccc1N1CCN(C(=O)c2cc(N3C(=O)C4C5CCC(C5)C4C3=O)ccc2Cl)CC1 (stereo not drawn)	7	89*	0.8	-32	0.8	-17
O=C(CN(C(=O)CCC(=O)Nc1nccs1)C1CCCC1)NCc1ccc2c(c1)OCO2	-3	-5	1.1	-13	1	-9
Cc1ccc(S(=O)(=O)N(C)c2ccc(C(=O)N3CCN(Cc4ccc5c(c4)OCO5)CC3)cc2)cc1	6	100*	1	-18	1	-31
CCOC(=O)c1c(C)n(-c2ccc(C)cc2)c2ccc(O)c(CN(C)C)c12	28	99*	0.9	16	0.9	-27
CSc1cccc(NC(=S)N(CCCN2CCC(C)CC2)Cc2cccs2)c1	2	61*	1	14	0.9	-4
O=C(CN(Cc1ccccc1)S(=O)(=O)c1ccc(Br)cc1)NCc1ccco1	-5	100*	1	13	1	37
CC(C)(C)C1C=C(Sc2ccccc2)C(=O)O1 (stereo not drawn)	·	16	1	10	1	2
CCOc1ccccc1CNc1ccc(O)cc1	4	22	0.6	22	0.4	-26
CC(=O)c1ccc(OCC(O)CN2C(C)CCCC2C)cc1 (stereo not drawn)	6	72*	1	14	1	2
Cn1c(-c2ccc(F)cc2)cnc1NCc1ccc(F)cc1	10	88*	0.9	5	1	12
CN1CCN(CCC(=O)N2c3ccccc3Sc3ccc(Cl)cc32)CC1	-6	101*	1	10	1	23
SMILES	Rad51 HR inh	L major viab	PMI activator	WT yeast gro inh	PMI act hi M6P	Calpain2 inh
CC1=CC2CC1C1C(=O)N(c3ccc(S(=O)(=O)Nc4nc(C)cc(C)n4)cc3)C(=O)C21 (stereo not drawn)	-6	52*	1.1	-4	1	17
CCOC(=O)Nc1nc(-c2ccccc2)c(C(=O)c2ccc(Cl)cc2)s1	-2	4	0.7	59*	0.8	9
COc1cc(-c2cc(C(=O)Nc3ccc(S(=O)(=O)NCc4ccco4)cc3)c3ccccc3n2)cc(OC)c1OC	1	76*	1	-23	0.9	-178
O=C1c2ccccc2C(=O)c2c1cccc2N1CCCC1	-45	0	1	21	0.8	51*
Cc1cc([N+](=O)[O-])nn1CCCC(=O)Nc1cc(Oc2ccccc2)cc([N+](=O)[O-])c1	14	-3	0.8	11	0.9	56*
CCC(C)Nc1nc(Cl)nc(NCCOc2ccccc2)n1 (stereo not drawn)	20	80*	0.7	6	0.9	28
O=C(/C=C\c1ccco1)Oc1cccc2cccnc12	-1	97*	1	11	0.7	-13
Cc1ccccc1C(=O)Nc1sc(C)c(C)c1C(=O)c1ccccc1	-3	5	0.9	22	0.9	45
O=C(/C=C/c1ccccc1Cl)N(Cc1ccc(Cl)cc1)C1CCS(=O)(=O)C1 (stereo not drawn)	4	79*	0.8	53	0.8	3
Cc1ccc(NCc2ccccc2O)c(C)c1	0	-7	1	-3	1	-7
COc1cc(/C=C/C(=O)OCC(=O)NC(=O)NC(C)C)ccc1OCC#N	3	10	1.1	-6	1.1	-36
COc1ccccc1C(=O)NNC(=S)NC(=O)c1ccco1	-7	7	1	87*	1	14
Cc1cc(C)nc(SCc2cnc(C)nc2N)n1	-6	-2	1.1	-44	1	-8
O=C(/C=C/c1ccccc1)NC(=S)NNC(=O)c1cccnc1	-2	55*	1	-3	1	25
Oc1cccc(Nc2nc(NCC3CCCO3)c3ccccc3n2)c1 (stereo not drawn)	2	100*	1	-2	1	9
C(=N\N1CCN(Cc2ccccc2)CC1)/c1ccc(-c2ccccc2)cc1	9	13	1	14	1	19
CS(=O)(=O)NN1C(=O)c2ccccc2NC1c1cccs1 (stereo not drawn)	·	-6	1.1	5	1.1	-406
O=C1c2cccc3cccc(c23)C(=O)N1CCCN1CCN(c2ccc(F)cc2)CC1	7	34	1	60*	1	54*
CC(=O)OC1CSC2c3ccccc3C(=O)N2Cc2sccc21 (stereo not drawn)	-20	4	0.9	-8	1	-8
O=C(CSc1nn(-c2ccc(Cl)cc2)c(=S)s1)NCC1CCCO1 (stereo not drawn)	-5	4	1.2	-10	1.2	0
O=C(O)c1ccc(N/N=C/c2cccc(F)c2)cc1	-2	65*	1.9	-15	2.9*	-1
COc1ccccc1NS(=O)(=O)c1cc([N+](=O)[O-])ccc1N/N=C/c1c(C)[nH]c2ccccc12	4	14	0.9	18	0.9	-26
CCCC(=O)Nc1cccc(-c2cn3cccnc3n2)c1	2	91*	1	2	1	i
CC1(C)C2C(Cl)(Cl)C2(C)c2ccccc2N1C=O (stereo not drawn)	1	·	·	·	·	-3
